Assay results published in ChEMBL document CHEMBL1157581, “Synthesis, metabolism and in vitro cytotoxicity studies on novel lavendamycin antitumor agents” (Bioorg Med Chem, 2010).
Activity calls are given as the source filed them. The calls are words filed in the database; no cut-off is given here.

Tests used:
BE [1] = assay: Cytotoxicity against NQO1 deficient human BE cells after 3 to 5 days by MTT assay; format: functional, cell-based
How it was run: (§1)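 BE colon adenocarcinoma cells and NQO1-transfected BE-NQ cells (337 nmol/min/mg protein, DCPIP) in MEM with 10% FBS, 37 °C, 5% CO2. Seeded 10,000 cells/mL, attached 16 h, exposed 2 h, then washed out into fresh medium for 3–5 days. MTT 50 µg, 4 h, formazan in DMSO, A560; IC50 from semi-log plots of percent control.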

BE [2] = assay: Selectivity index, ratio of IC50 for human BE cells expressing human NQO1 to IC50 for NQO1 deficient human BE cells; format: functional
BE [3] = assay: Cytotoxicity against human BE cells expressing human NQO1 after 3 to 5 days by MTT assay; format: functional, cell-based; how it was run: as §1
[4] = target: NAD(P)H dehydrogenase [quinone] 1 (Homo sapiens) (UniProt P15559); assay: Activity of human NQO1 assessed as initial rate of compound reduction per mg of protein at 25 uM in presence of NADH by cytochrome c reduction assay
How it was run: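 Recombinant human NQO1 (0.1–3 µg) with cytochrome c 70 µM as terminal electron acceptor, NADH 1 mM, substrate 25 µM in 25 mM Tris-HCl pH 7.4 containing 0.7 mg/mL BSA and 0.1% Tween-20, room temperature, started with NADH. A550 followed; initial rate from linear 0–30 s segment, ε 21.1 mM⁻¹ cm⁻¹, µmol cytochrome c/min/mg NQO1; at least triplicate.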

A549 [5] = assay: Suppression of clonogenic survival of human A549 cells at <100 nM; format: functional, cell-based
BE [6] = assay: Selectivity index, ratio of IC50 for NQO1 deficient human BE cells to IC50 for human BE cells expressing human NQO1
A549 [7] = assay: Inhibition of clonogenic survival of human A549 cells at 100 nM; format: functional

NAD(P)H dehydrogenase [quinone] 1 (Homo sapiens), sequence (P15559 whole entry): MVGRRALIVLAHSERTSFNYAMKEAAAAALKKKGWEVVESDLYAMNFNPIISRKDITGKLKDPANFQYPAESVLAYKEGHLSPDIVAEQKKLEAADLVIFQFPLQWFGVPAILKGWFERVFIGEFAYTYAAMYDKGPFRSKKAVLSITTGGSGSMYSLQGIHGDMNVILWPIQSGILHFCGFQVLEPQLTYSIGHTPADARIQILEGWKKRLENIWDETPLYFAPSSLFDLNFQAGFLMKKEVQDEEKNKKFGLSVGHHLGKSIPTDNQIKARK

SMILES	Activity [4] [µmol/min]	IC50 (BE [1]) [µM]	Ratio IC50 (BE [2])	IC50 (BE [3]) [µM]	inhibition (A549 [5])	Ratio IC50 (BE [6])	inhibition at 0.1 µM (A549 [7]) [%]
CCC(C)OC(=O)c1cc2c([nH]c3ccccc32)c(-c2ccc3c(n2)C(=O)C(NC(C)=O)=CC3=O)n1 (stereo not given)	3.9	33	0.8	40			
COC(=O)c1cc2c([nH]c3ccccc32)c(-c2ccc3c(n2)C(=O)C(NC(C)=O)=CC3=O)n1					Active		
NC1=CC(=O)c2ccc(-c3nc(C(=O)NCCO)cc4c3[nH]c3ccccc34)nc2C1=O	26	1.1		1.1		1	
COC(=O)c1nc(-c2ccc3c(n2)C(=O)C(N)=C(OC)C3=O)c2[nH]c3ccccc3c2c1C					Active		
N=C1C=C(O)c2ccc(-c3nc(C(N)=O)cc4c3[nH]c3ccccc34)nc2C1=O							100
COC(=O)c1[nH]c(-c2ccc3c(n2)C(=O)C(=N)C(Cl)=C3O)c2nc3ccccc3c-2c1C					Active		70
COC(=O)c1cc2c([nH]c3ccccc32)c(-c2ccc3c(n2)C(=O)C(NC=O)=CC3=O)n1	20	14		10		1.4	
COC(=O)c1nc(-c2ccc3c(n2)C(=O)C(NC(=O)c2ccco2)=CC3=O)c2[nH]c3ccccc3c2c1C	5.8	> 50		> 50			
CCOC(=O)c1cc2c([nH]c3ccc(O)cc32)c(-c2ccc3c(n2)C(=O)C(NC(C)=O)=CC3=O)n1	21	4		4.8		0.8	
COC(=O)c1nc(-c2ccc3c(n2)C(=O)C(N)=CC3=O)c2[nH]c3ccc(O)cc3c2c1C	31	14		5.7		2.5	
CCCCOC(=O)c1cc2c([nH]c3ccccc32)c(-c2ccc3c(n2)C(=O)C(NC(=O)CCC(=O)O)=CC3=O)n1	5.2	12		7.6		1.6	
CCOC(=O)c1cc2c([nH]c3ccccc32)c(-c2ccc3c(n2)C(=O)C(N)=C(Cl)C3=O)n1	6.9	> 50		> 50			
CC(=O)NC1=CC(=O)c2ccc(-c3nc(C(=O)NCC(O)CO)cc4c3[nH]c3ccccc34)nc2C1=O (stereo not given)	36	> 50		18		>2.8	
COC(=O)c1[nH]c(-c2ccc3c(n2)C(=O)C(NC(C)=O)=CC3=O)c2nc3ccccc3c-2c1C					Active		
COC(=O)c1cc2c([nH]c3ccccc32)c(-c2ccc3c(n2)C(=O)C(N)=CC3=O)n1	28	45		22		2	
CC(C)CCOC(=O)c1cc2c([nH]c3ccc(O)cc32)c(-c2ccc3c(n2)C(=O)C(N)=CC3=O)n1	2.9	> 50		> 50			

Continued, in another order:

Activity [4] [µmol/min]	SMILES	IC50 (BE [1]) [µM]	Ratio IC50 (BE [2])	IC50 (BE [3]) [µM]	inhibition (A549 [5])	Ratio IC50 (BE [6])	inhibition at 0.1 µM (A549 [7]) [%]
0.04	COC(=O)c1cc2c([nH]c3ccccc32)c(-c2ccc3c(n2)C(=O)C(NC(=O)C(C)C)=CC3=O)n1	> 50		> 50			
3.6	CCOC(=O)c1cc2c([nH]c3ccccc32)c(-c2ccc3c(n2)C(=O)C(NC(C)=O)=CC3=O)n1	13		10		1.3	
35	NC1=CC(=O)c2ccc(-c3nc(C(=O)N4CCCC4)cc4c3[nH]c3ccccc34)nc2C1=O	> 50		45		>1.1	
6.8	CCCOC(=O)c1cc2c([nH]c3ccccc32)c(-c2ccc3c(n2)C(=O)C(NC(C)=O)=CC3=O)n1	3.2		2.4		1.3	
2.2	CC(=O)NC1=CC(=O)c2ccc(-c3nc(C(=O)NCCO)cc4c3[nH]c3ccccc34)nc2C1=O	> 50		> 50			
43	CC(=O)NC1=CC(=O)c2ccc(-c3nc(C(=O)N4CCCC4)cc4c3[nH]c3ccccc34)nc2C1=O	13		6.2		2.1	
13	NC(=O)c1cc2c([nH]c3ccccc32)c(-c2ccc3c(n2)C(=O)C(NC(=O)CCl)=CC3=O)n1	12		5.8		2.1	
103	NC1=CC(=O)c2ccc(-c3nc(C(=O)N4CCOCC4)cc4c3[nH]c3ccccc34)nc2C1=O	18		2		9	
8.7	CC(=O)NC1=CC(=O)c2ccc(-c3nc(C(=O)N4CCN(Cc5ccccc5)CC4)cc4c3[nH]c3ccccc34)nc2C1=O	6.5		9.8		0.7	
34	O=C(CCl)NC1=CC(=O)c2ccc(-c3nc(C(=O)N4CCCC4)cc4c3[nH]c3ccccc34)nc2C1=O	8		3		2.7	
